Experimental data published in publication PMC5908721 (Journal of medicinal chemistry, 2018).

Key:
MV4-11 cells [1] = assay: Western blot analysis in MV4-11 cells; type: cell-based; details: for Level of HDAC6: ≥0.5 μM 13e or 5 μM SAHA
Summary of the method: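 MV4-11 cells (1,500,000/well) are grown 12 h, then treated with test compound, mainly for 24 h (0.25–2 μM; 5 μM SAHA as reference). For p53, 0.5 μM is given for 6 or 12 h, and bortezomib is co-treated for 6 h. Cells are lysed in RIPA, sonicated, centrifuged, BCA-normalized, and run on 4–12% Bis-Tris gels. Blots are probed overnight at 4 °C with primary antibodies (1/1000), with actin as loading control (n ≥ 2).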

[2] = clinical use; cited from earlier work
HDAC1 [3] = target: T1, HDAC1 (Homo sapiens, UniProt Q13547); assay: In vitro HDACs inhibition fluorescence assay, HDAC1; type: biochemical; details: preincubation 15, 30, 60, 90 min
T1 sequence (Q13547 whole entry): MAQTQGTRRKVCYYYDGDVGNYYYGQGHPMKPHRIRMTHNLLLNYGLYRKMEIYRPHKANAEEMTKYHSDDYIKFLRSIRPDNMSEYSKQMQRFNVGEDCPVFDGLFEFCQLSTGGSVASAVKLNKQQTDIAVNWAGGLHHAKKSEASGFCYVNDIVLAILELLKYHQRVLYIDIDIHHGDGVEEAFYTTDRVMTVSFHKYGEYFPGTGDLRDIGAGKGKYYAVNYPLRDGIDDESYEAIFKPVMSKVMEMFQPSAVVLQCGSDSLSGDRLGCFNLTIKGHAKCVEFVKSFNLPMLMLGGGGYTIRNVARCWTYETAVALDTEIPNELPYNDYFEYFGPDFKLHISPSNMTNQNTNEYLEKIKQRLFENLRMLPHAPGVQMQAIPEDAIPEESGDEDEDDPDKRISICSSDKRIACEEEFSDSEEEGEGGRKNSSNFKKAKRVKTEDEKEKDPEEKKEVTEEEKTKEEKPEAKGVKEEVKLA
Summary of the method: (§1)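 Recombinant HDAC enzyme is preincubated with serial test-compound concentrations at 30 °C for 15, 30, 60 or 90 min. Boc-Lys(acetyl)-AMC is added for 2 h at 30 °C. The reaction is stopped with a trypsin/trichostatin A developer, and fluorescence is read after 30 min (ex 360/em 460 nm). Inhibition is taken relative to control wells, and IC50 comes from a variable-slope log(inhibitor)–normalized response fit.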

HDAC2 [4] = target: T2, HDAC2 (Homo sapiens, UniProt Q92769); assay: In vitro HDACs inhibition fluorescence assay, HDAC2; type: biochemical; details: preincubation 15, 30, 60, 90 min
T2 sequence (Q92769 whole entry): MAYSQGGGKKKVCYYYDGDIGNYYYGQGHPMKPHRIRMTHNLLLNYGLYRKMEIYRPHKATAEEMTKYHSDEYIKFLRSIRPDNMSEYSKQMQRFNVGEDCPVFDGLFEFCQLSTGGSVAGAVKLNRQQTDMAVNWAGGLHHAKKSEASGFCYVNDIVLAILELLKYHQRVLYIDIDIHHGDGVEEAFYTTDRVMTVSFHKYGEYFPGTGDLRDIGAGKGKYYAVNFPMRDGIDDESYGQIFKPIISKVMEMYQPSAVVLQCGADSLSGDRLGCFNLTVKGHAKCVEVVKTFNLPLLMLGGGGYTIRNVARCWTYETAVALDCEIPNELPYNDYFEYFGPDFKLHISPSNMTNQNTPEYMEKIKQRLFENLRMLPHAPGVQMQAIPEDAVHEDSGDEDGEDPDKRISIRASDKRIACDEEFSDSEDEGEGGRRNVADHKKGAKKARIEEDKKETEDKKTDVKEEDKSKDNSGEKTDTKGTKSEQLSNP
Summary of the method: as §1

HDAC3 [5] = target: T3, HDAC3 (Homo sapiens, UniProt O15379); assay: In vitro HDACs inhibition fluorescence assay, HDAC3; type: biochemical; details: preincubation 15, 30, 60, 90 min
T3 sequence (O15379 whole entry): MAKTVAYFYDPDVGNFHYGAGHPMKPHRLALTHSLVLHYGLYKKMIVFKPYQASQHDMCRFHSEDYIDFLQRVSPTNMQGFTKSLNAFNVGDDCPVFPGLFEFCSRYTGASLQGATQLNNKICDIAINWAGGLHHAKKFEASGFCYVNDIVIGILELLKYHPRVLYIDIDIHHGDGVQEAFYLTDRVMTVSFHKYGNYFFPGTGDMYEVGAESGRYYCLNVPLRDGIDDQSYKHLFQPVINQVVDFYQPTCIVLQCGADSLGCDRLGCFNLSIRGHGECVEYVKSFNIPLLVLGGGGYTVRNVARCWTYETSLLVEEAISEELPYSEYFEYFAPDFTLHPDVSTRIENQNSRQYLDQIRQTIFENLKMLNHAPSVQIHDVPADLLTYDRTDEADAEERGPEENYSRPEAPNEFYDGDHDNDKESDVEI
T3 sequence (Q9Y618 395-489 partner limits assumed): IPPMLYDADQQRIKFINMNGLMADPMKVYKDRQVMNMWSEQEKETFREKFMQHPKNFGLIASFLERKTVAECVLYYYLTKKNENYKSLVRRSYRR

HDAC1 [6] = target: T1, HDAC1; assay: Recombinant HDAC Vmax study; type: biochemical; details: 2 h preincubation
HDAC2 [7] = target: T2, HDAC2; assay: Recombinant HDAC Vmax study; type: biochemical; details: 2 h preincubation
Summary of the method: (§2)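 Recombinant human HDAC is incubated with inhibitor dilutions in HDAC buffer for 2 h at 30 °C. Serially diluted Boc-Lys(acetyl)-AMC is then added. After 2 h, the reaction is quenched with trypsin (5 mg/mL) plus 1 μM TSA solution, and fluorescence is read at 360/460 nm. Vmax and Km come from a Michaelis–Menten fit, and Lineweaver–Burk double-reciprocal plots are derived from them.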

HDAC3 [8] = target: T3, HDAC3; assay: Recombinant HDAC Vmax study; type: biochemical; details: 2 h preincubation
Summary of the method: as §2

MV4-11 cells [9] = assay: MV4-11 EC50 analysis / cell viability; type: cell-based
PC-3 cells [10] = assay: PC-3 EC50 analysis / cell viability; type: cell-based; details: 24 and 48 h
MMP-2/MMP-9 = MMP-2/MMP-9 inhibitory activity; type: biochemical; details: read-out: MMP-2/MMP-9, no inhibition at concentrations up to
Summary of the method: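 Gelatinase (MMP-2/MMP-9) fluorogenic kit assay. Test compound is added as a 100 μM solution (before mixing), alongside a 40 μM reference MMP inhibitor. Enzyme diluted in activation buffer is added for 10–15 min, then substrate. The mix is incubated at 37 °C for 2 h, and fluorescence is read at ex 320/em 405 nm.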

APN/CD13 = target: T4, APN/CD13 (Sus scrofa, UniProt P15145); assay: CD13 inhibition assay; type: biochemical, porcine
T4 sequence (P15145 1-963): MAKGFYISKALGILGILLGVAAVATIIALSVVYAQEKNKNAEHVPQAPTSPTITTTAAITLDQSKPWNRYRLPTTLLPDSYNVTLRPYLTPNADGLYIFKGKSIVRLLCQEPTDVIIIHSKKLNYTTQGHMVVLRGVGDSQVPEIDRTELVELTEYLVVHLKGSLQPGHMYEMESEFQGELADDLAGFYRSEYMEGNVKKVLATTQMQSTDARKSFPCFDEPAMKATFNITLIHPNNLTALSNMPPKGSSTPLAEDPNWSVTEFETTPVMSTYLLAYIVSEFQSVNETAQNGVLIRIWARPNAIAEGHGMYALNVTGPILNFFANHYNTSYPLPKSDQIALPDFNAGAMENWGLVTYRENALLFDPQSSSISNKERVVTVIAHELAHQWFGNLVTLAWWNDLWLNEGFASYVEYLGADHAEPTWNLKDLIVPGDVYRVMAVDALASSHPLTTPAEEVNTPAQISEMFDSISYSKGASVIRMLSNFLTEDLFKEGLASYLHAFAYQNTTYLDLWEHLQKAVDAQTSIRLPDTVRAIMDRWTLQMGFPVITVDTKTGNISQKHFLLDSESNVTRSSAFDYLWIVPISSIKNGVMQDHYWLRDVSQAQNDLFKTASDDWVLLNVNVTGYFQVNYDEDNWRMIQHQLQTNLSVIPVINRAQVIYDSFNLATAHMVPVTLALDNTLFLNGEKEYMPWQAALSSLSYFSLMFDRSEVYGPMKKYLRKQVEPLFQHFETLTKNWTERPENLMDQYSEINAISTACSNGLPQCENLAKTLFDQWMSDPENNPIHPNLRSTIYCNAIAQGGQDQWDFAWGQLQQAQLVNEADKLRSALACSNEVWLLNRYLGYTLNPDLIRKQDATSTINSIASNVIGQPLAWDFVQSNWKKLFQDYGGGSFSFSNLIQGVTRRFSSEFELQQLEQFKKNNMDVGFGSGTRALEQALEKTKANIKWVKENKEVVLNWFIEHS
Summary of the method: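 Porcine kidney microsomal aminopeptidase (CD13) is added to test compound at various concentrations. After 5 min, L-leucine-p-nitroanilide substrate is added, and the mix is incubated at 37 °C for 30 min. Absorbance is then read at 405 nm.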

PC-3 cells [11] = assay: Western blot analysis in PC-3 cells; type: cell-based; details: PC-3, 24 h
Summary of the method: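 PC-3 cells (300,000 per well, six-well) grown 12 h, then given test compound at 1 and 2 μM for 24 h; 5 μM reference HDAC inhibitor as positive control. RIPA lysates were sonicated, cleared at 4 °C, and BCA-normalised. Proteins were separated on 4–12% Bis-Tris gels in MES buffer. Primary antibodies were used at 1/1000 overnight at 4 °C, with actin as loading control. Representative of n ≥ 2 experiments.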

MV4-11 cells [12] = assay: Cell cycle analysis in MV4-11 cells; type: cell-based; details: MV4-11, 24 h
Summary of the method: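 MV4-11 cells plated at 1,500,000 per well in six-well plates, grown 12 h, then exposed to test compound for 24 h. Cells were PBS-washed, fixed overnight at 4 °C in cold 75% ethanol, and washed twice in cold PBS. They were RNase A-treated at 37 °C for 30 min, stained with 50 μg/mL propidium iodide (30 min, 4 °C), and analysed by flow cytometry. Representative of n ≥ 2 experiments.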

PC-3 cells [13] = assay: Cell cycle analysis in PC-3 cells; type: cell-based; details: PC-3, 24 h
Summary of the method: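 PC-3 cells (300,000/well) are grown 12 h, then treated with test compound at various concentrations for 24 h. Cells are harvested, PBS-washed, fixed overnight in 75% cold ethanol at 4 °C, and washed in cold PBS. They are then treated with RNase A at 37 °C for 30 min and stained with propidium iodide (50 μg/mL in PBS) for 30 min at 4 °C. DNA content is read by flow cytometry (n ≥ 2).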

PC-3 cells [14] = assay: PC-3 cell morphology, phase-contrast light microscope; type: cell-based; details: 48 h
Summary of the method: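 PC-3 cells in culture flasks are exposed for 48 h to 2 or 10 μM test compound or DMSO vehicle. Cell morphology and attachment are then examined by phase-contrast light microscopy (n ≥ 2).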

For `CC(C)C[C@H](NC(=O)[C@H](Cc1ccccc1)NC(=O)c1cnccn1)B(O)O` [bortezomib, reference compound], the “Effect on p53 degradation upon hydrazide HDAC inhibitor treatment” value (MV4-11 cells [1]; MV4-11, 6 h treatment) was “blocks this degradation”.
For `NNC(=O)c1ccncc1` [isoniazid], the Rate of hepatotoxicity [2] is given as 0.5–2% and the “Rate of lethal hepatotoxicity” value [2] is given as 1/25000.
For `COc1ccc(C(=O)N[C@@H](Cc2c[nH]c3ccccc23)C(=O)NCc2ccc(C(=O)Nc3ccccc3N)cc2)cc1` [Compound 11a, (S)-4-((3-(1H-indol-3-yl)-2-(4-methoxybenzamido)propanamido)-methyl)-N-(2-aminophenyl)benzamide, reference compound], the “Time dependence of HDAC1 inhibition” value (HDAC1 [3]) was “time-dependent inhibition”, the “Time dependence of HDAC2 inhibition” value (HDAC2 [4]) was “time-dependent inhibition” and the “Time dependence of HDAC3 inhibition” value (HDAC3 [5]) was “time-dependent inhibition”. The “Type of inhibition of HDAC1 (Lineweaver-Burke analysis)” value (HDAC1 [6]) was “competitive inhibition”, the “Type of inhibition of HDAC2 (Lineweaver-Burke analysis)” value (HDAC2 [7]) was “mixed-type inhibition” and the “Type of inhibition of HDAC3 (Lineweaver-Burke analysis)” value (HDAC3 [8]) was “mixed-type inhibition”.
For `CCCNNC(=O)c1ccc(CNC(=O)[C@H](Cc2c[nH]c3ccccc23)NC(=O)c2ccc(OC)cc2)cc1` [Compound 13b, (S)-N-(3-(1H-Indol-3-yl)-1-oxo-1-((4-(2-propylhydrazine-1-carbonyl)benzyl)amino)propan-2-yl)-4-methoxybenzamide], the “Time dependence of HDAC1 inhibition” value (HDAC1 [3]) was “time-dependent inhibition”, the “Time dependence of HDAC2 inhibition” value (HDAC2 [4]) was “time-dependent inhibition” and the “Time dependence of HDAC3 inhibition” value (HDAC3 [5]) was “time-dependent inhibition”. The “Type of inhibition of HDAC1 (Lineweaver-Burke analysis)” value (HDAC1 [6]) was “mixed inhibition”, the “Type of inhibition of HDAC2 (Lineweaver-Burke analysis)” value (HDAC2 [7]) was “mixed inhibition” and the “Type of inhibition of HDAC3 (Lineweaver-Burke analysis)” value (HDAC3 [8]) was “mixed inhibition”.
For `O=C(CCCCCCC(=O)Nc1ccccc1)NO` [SAHA, vorinostat, reference compound], the “Level of HDAC6” value (MV4-11 cells [1]; MV4-11, 24 h) was “nearly absent”.
For `CCCNNC(=O)c1ccc(NC(=O)[C@H](Cc2c[nH]c3ccccc23)NC(=O)c2ccc(OC)cc2)cc1` [Compound 13e, (S)-N-(3-(1H-Indol-3-yl)-1-oxo-1-((4-(2-propylhydrazine-1-carbonyl)phenyl)amino)propan-2-yl)-4-methoxybenzamide], the “Viable MV4-11 cell population over time (resorufin fluorescence)” value (MV4-11 cells [9]; 10 and 2 μM, 24 and 48 h) was “decreased with time”, the MV4-11 cell death (MV4-11 cells [9]; 48 h treatment at high concentration) was “almost all MV4-11 cells were dead” and the “MV4-11 antiproliferative activity, times higher than 13b” value (MV4-11 cells [9]; vs 13b) was 4.1 times. The “Viable PC-3 cell population over time (resorufin fluorescence)” value (PC-3 cells [10]; 2 μM) was “slightly increased”, the “Viable PC-3 cell population over time (resorufin fluorescence)” value (PC-3 cells [10]; 10 μM) was “remained unchanged” and the IC50 (MMP-2/MMP-9) was over 50 µM. For the same molecule, the IC50 (APN/CD13) was over 50 µM, the “Treatment time required for HDAC6 repression” value (MV4-11 cells [1]; MV4-11) was “more than 12 h” and the “Time to degradation of p53” value (MV4-11 cells [1]; MV4-11, 0.5 μM) was at most 6 h. For the same molecule, the HDAC1 level (MV4-11 cells [1]; MV4-11, 24 h) was “did not induce down-regulation of class I HDAC1”, the Level of acetyl-tubulin (MV4-11 cells [1]; MV4-11, 24 h) was “increased” and the “Level of acetylated histone H3” value (MV4-11 cells [1]; MV4-11, 24 h, 0.25-2 μM) was “markedly increase”. For the same molecule, the “Level of acetylated histone H4” value (MV4-11 cells [1]; MV4-11, 24 h, 0.25-2 μM) was “markedly increase”, the “Cleavage of pro-caspase3 / PARP (apoptosis)” value (MV4-11 cells [1]; MV4-11, 24 h, 1 and 2 μM) was “caused the cleavage of inactive pro-caspase3” and the “Level of HDAC6” value (MV4-11 cells [1]; MV4-11, 24 h) was “nearly absent”. For the same molecule, the HDAC1 level (PC-3 cells [11]) was “did not induce down-regulation of class I HDAC1”, the “Cleavage of pro-caspase3 / PARP (apoptosis)” value (PC-3 cells [11]; 1 and 2 μM) was “no observed cleavage of pro-caspase3 or PARP” and the “HDAC6 level and acetylated tubulin level” value (PC-3 cells [11]; 1 and 2 μM) was “did not induce down-regulation of HDAC6 nor increase the level of acetylated tubulin”. The Cell cycle effect (MV4-11 cells [12]) was “induced G1/S and sub-G1 cell cycle arrest”, the Cell cycle effect (PC-3 cells [13]) was “triggered G2/M arrest” and the PC-3 cell morphology (PC-3 cells [14]; 2 μM) was “did not obviously affect cell morphology”. For the same molecule, the PC-3 cell morphology (PC-3 cells [14]; 10 μM) was “cells were still alive and attached to the culture flask”.
